In ChEMBL document CHEMBL1681760, “Further SAR study on 11-O-substituted aporphine analogues: identification of highly potent dopamine D3 receptor ligands” (Bioorg Med Chem, 2011):

Legend:
D(1A) dopamine receptor [1] = target: T1, D(1A) dopamine receptor (Homo sapiens, UniProt P21728); assay: Displacement of [3H]SCH23390 from dopamine D1 receptor expressed in human HEK293 cells at 10 uM by liquid scintillation counter; format: cell-based
D(2) dopamine receptor [2] = target: T2, D(2) dopamine receptor (Homo sapiens, UniProt P14416); assay: Displacement of [3H]spiperone from dopamine D2 receptor expressed in human HEK293 cells at 10 uM by liquid scintillation counter; format: cell-based
T2 sequence (P14416 whole entry): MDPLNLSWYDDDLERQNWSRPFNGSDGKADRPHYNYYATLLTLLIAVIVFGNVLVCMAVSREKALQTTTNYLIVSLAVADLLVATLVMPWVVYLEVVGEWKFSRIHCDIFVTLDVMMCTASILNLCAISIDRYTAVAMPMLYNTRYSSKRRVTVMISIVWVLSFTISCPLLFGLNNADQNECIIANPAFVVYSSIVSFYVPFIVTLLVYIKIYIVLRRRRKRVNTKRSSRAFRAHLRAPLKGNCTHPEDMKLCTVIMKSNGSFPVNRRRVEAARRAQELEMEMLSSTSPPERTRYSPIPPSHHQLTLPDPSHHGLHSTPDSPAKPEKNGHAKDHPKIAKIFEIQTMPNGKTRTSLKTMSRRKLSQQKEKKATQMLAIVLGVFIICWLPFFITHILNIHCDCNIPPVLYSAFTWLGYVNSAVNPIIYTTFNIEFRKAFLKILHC

D(3) dopamine receptor = D(3) dopamine receptor (Homo sapiens, UniProt P35462); assay: Displacement of [3H]spiperone from dopamine D3 receptor expressed in human HEK293 cells by liquid scintillation counter; format: cell-based
D(3) dopamine receptor, sequence (P35462 whole entry): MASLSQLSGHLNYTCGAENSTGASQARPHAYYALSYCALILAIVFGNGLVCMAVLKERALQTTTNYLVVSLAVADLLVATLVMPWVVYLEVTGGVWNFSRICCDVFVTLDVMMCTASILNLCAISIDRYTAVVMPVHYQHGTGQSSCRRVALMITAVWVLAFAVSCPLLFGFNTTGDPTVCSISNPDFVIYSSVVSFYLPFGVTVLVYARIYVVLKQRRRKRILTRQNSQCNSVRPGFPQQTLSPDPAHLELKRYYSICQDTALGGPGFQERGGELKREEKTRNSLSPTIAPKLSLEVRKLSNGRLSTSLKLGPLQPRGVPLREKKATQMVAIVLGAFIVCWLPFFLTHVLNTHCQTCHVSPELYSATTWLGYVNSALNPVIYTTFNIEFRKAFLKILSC
Method in brief: (§1)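 Stably transfected HEK293 membranes, 15 µg per tube, in duplicate. Competed against [3H]spiperone with increasing compound concentrations from 1 nM. Buffer 50 mM Tris, 4 mM MgCl2, pH 7.4; 30 °C for 50 min. Unlabelled spiperone defined nonspecific binding. Stopped by rapid GF/B filtration and washing with cold 50 mM Tris/5 mM EDTA.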

D(2) dopamine receptor [3] = target: T2, D(2) dopamine receptor; assay: Displacement of [3H]spiperone from dopamine D2 receptor expressed in human HEK293 cells by liquid scintillation counter; format: cell-based; method in brief: as §1
D(1A) dopamine receptor [4] = target: T1, D(1A) dopamine receptor; assay: Displacement of [3H]SCH23390 from dopamine D1 receptor expressed in human HEK293 cells by liquid scintillation counter; format: cell-based
Method in brief: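 Membranes from stably transfected HEK293 cells, 15 µg per tube, in duplicate. Incubated with [3H]SCH23390 and increasing compound concentrations from 1 nM. Buffer 50 mM Tris, 4 mM MgCl2, pH 7.4; 50 min at 30 °C. Nonspecific binding with unlabelled SCH23390. Reaction started by adding membranes and stopped by GF/B filtration.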

[5] = target: T3, 5-hydroxytryptamine receptor 1A (Homo sapiens, UniProt P08908); assay: Displacement of [3H]8-OH-DPAT from 5-HT1A receptor expressed in CHO cells by liquid scintillation counter; format: cell-based
T3 sequence (P08908 whole entry): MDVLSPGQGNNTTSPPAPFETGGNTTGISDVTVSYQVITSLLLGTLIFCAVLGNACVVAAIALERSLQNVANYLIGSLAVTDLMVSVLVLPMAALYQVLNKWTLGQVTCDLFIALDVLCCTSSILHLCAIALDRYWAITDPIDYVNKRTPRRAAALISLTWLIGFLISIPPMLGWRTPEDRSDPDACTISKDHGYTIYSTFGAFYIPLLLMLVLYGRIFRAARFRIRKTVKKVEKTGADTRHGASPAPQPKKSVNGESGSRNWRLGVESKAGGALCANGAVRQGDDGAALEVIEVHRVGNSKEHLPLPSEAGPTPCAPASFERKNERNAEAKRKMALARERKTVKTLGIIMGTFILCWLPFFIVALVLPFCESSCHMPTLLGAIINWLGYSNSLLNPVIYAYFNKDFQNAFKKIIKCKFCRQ
Method in brief: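 CHO cell membrane homogenates, 15 µg per tube, in duplicate tubes. Test compound at increasing concentrations from 1 nM with 0.7 nM [3H]8-OH-DPAT. Buffer 50 mM Tris, 4 mM MgCl2, pH 7.4. Incubated 50 min at 30 °C. Nonspecific binding defined with WAY100635. Stopped by GF/B filtration and cold Tris/EDTA wash.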

[6] = target: 5-hydroxytryptamine receptor 2A (Homo sapiens, UniProt P28223); assay: Displacement of [3H]Ketanserin from 5-HT2A receptor expressed in CHO cells by liquid scintillation counter; format: cell-based
5-hydroxytryptamine receptor 2A, sequence (P28223 whole entry): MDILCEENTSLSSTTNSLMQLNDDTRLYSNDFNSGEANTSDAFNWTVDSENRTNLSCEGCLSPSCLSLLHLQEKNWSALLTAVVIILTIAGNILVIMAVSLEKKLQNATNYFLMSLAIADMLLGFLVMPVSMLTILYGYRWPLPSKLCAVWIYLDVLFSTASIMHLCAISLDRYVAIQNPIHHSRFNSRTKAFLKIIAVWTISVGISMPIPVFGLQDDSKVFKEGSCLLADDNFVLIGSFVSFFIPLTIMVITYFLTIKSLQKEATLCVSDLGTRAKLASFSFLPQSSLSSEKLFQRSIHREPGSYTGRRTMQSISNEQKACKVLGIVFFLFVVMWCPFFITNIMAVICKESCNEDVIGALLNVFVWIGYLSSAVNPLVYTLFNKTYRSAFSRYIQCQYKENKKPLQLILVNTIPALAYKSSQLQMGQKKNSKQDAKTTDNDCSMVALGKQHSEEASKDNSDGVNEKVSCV
Method in brief: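 Duplicate incubations of CHO membranes (15 µg per tube) with [3H]Ketanserin and a rising compound series starting at 1 nM. Run in 50 mM Tris, 4 mM MgCl2, pH 7.4, at 30 °C for 50 min. Unlabelled ketanserin gave nonspecific binding. Bound counts retained on GF/B filters after cold-buffer washing.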

[7] = Selectivity ratio of Ki for 5-HT1A receptor to Ki for dopamine D3 receptor
[8] = Selectivity ratio of Ki for 5-HT2A receptor to Ki for 5-HT1A receptor

T1 sequence (P21728 whole entry): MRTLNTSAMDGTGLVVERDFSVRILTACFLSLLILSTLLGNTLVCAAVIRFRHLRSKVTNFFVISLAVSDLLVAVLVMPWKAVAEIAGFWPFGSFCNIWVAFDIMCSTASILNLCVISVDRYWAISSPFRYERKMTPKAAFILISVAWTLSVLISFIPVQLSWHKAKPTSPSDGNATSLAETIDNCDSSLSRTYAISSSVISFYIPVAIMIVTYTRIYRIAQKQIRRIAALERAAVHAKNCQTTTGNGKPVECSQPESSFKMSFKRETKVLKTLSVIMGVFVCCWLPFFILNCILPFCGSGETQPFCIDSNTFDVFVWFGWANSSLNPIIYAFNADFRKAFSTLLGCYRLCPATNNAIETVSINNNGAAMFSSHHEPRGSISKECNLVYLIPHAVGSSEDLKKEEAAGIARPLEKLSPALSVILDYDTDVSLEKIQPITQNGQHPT

Structure (SMILES)	inhibition (D(1A) dopamine receptor [1])	inhibition (D(2) dopamine receptor [2])	Ki (D(3) dopamine receptor)	Ki (D(2) dopamine receptor [3])	Ki (D(1A) dopamine receptor [4])	Ki [5]	Ki [6]	Ratio [7]	Ratio [8]
CCCN1CCc2cccc3c2C1Cc1cccc(OCc2cn(CCCN4CCN(c5ncccn5)CC4)nn2)c1-3 (racemic)	32%	13%	0.539 µM	–	–	–	–	–	–
CCCN1CCc2cccc3c2[C@H]1Cc1cccc(OCc2cn(CCCCN4CCN(c5ccccc5OC)CC4)nn2)c1-3	–	–	0.00918 µM	0.616 µM	1.6 µM	–	–	–	–
CCCN1CCc2cccc3c2[C@H]1Cc1cccc(OCCCCN2CCN(c4ccccc4OC)CC2)c1-3	–	–	0.0234 µM	0.141 µM	1.31 µM	–	–	–	–
CCCN1CCc2cccc3c2C1Cc1cccc(OCc2cn(CCCN4CCN(c5ccccc5)CC4)nn2)c1-3 (racemic)	63%	6%	0.191 µM	–	–	–	–	–	–
CCCN1CCc2cccc3c2[C@@H]1Cc1cccc(OCCCCN2CCN(c4ccccc4OC)CC2)c1-3	–	–	0.189 µM	0.174 µM	1.17 µM	–	–	–	–
CCCN1CCc2cccc3c2C1Cc1cccc(OCc2cn(CCN4CCN(c5ccccc5OC)CC4)nn2)c1-3 (racemic)	35%	19%	0.044 µM	–	–	–	–	–	–
CCCN1CCc2cccc3c2C1Cc1cccc(OCCCNCCCO)c1-3 (racemic)	44%	9%	4.51 µM	–	–	–	–	–	–
CCCN1CCc2cccc3c2C1Cc1cccc(OCCCCN2CCN(c4ccccc4OC)CC2)c1-3 (racemic)	–	–	0.0199 µM	0.088 µM	0.735 µM	0.058 µM	100 µM	–	–
CCCN1CCc2cccc3c2C1Cc1cccc(OCc2cn(CCCN4CCN(c5cccc(Cl)c5Cl)CC4)nn2)c1-3 (racemic)	–	40.5%	0.035 µM	–	2.01 µM	–	–	–	–
CCCN1CCc2cccc3c2C1Cc1cccc(OCCCN(CCCN2CCN(c4ccccc4OC)CC2)S(C)(=O)=O)c1-3 (racemic)	–	–	0.102 µM	0.399 µM	0.91 µM	–	–	–	–
CCCN1CCc2cccc3c2C1Cc1cccc(OCc2cn(CCCCN4CCN(c5ccccc5OC)CC4)nn2)c1-3 (racemic)	–	–	0.00267 µM	0.661 µM	2.7 µM	0.00968 µM	0.174 µM	3.6	18
CCCN1CCc2cccc3c2[C@@H]1Cc1cccc(OCc2cn(CCCCN4CCN(c5ccccc5OC)CC4)nn2)c1-3	66%	–	0.008 µM	0.293 µM	–	–	–	–	–
C#CCOc1cccc2c1-c1cccc3c1C(C2)N(CCC)CC3 (racemic)	–	28%	2.4 µM	–	–	–	–	–	–

More lines, now with the values ahead:

inhibition (D(1A) dopamine receptor [1])	inhibition (D(2) dopamine receptor [2])	Ki (D(3) dopamine receptor)	Ki (D(2) dopamine receptor [3])	Ki (D(1A) dopamine receptor [4])	Ki [5]	Ki [6]	Ratio [7]	Ratio [8]	Structure (SMILES)
42%	51%	0.281 µM	–	–	–	–	–	–	CCCN1CCc2cccc3c2C1Cc1cccc(OCCCn2cc(CN4CCN(c5ccccc5OC)CC4)nn2)c1-3 (racemic)
64%	–	0.00114 µM	7.38 µM	–	0.00759 µM	0.245 µM	6.6	32	CCCN1CCc2cccc3c2C1Cc1cccc(OCCCn2cc(CCN4CCN(c5ccccc5OC)CC4)nn2)c1-3 (racemic)
67%	–	0.021 µM	1.2 µM	–	–	–	–	–	CCCN1CCc2cccc3c2C1Cc1cccc(OCc2cn(CCCN4CCN(c5ccccc5OC)CC4)nn2)c1-3 (racemic)
14%	18%	0.00816 µM	–	–	–	–	–	–	CCCN1CCc2cccc3c2C1Cc1cccc(OCCCn2cc(CCCN4CCN(c5ccccc5OC)CC4)nn2)c1-3 (racemic)
54%	–	0.0077 µM	0.77 µM	–	–	–	–	–	CCCN1CCc2cccc3c2[C@H]1Cc1cccc(OCCCn2cc(CCN4CCN(c5ccccc5OC)CC4)nn2)c1-3
68%	–	0.00182 µM	0.6 µM	–	–	–	–	–	CCCN1CCc2cccc3c2[C@@H]1Cc1cccc(OCCCn2cc(CCN4CCN(c5ccccc5OC)CC4)nn2)c1-3
–	–	0.00814 µM	0.206 µM	1.9 µM	–	–	–	–	CCCN1CCc2cccc3c2C1Cc1cccc(OCCCn2cc(CCCCN4CCN(c5ccccc5OC)CC4)nn2)c1-3 (racemic)
